Laboratory results as given in ChEMBL document CHEMBL4368917, “Synthesis and Evaluation of a QS-17/18-Based Vaccine Adjuvant” (J Med Chem, 2019).
The source made the active and inactive calls. The rule behind the calls is not given here.

Assays:
[1] = system: Mus musculus; assay: Potentiation of recombinant Porphyromonas gingivalis HagB induced Th1/Th2 immune response in BALB/c mouse assessed as increase in IgG2a levels at 100 ug, sc measured at week 4 and 6 by ELISA; format: functional, organism-based
Outline: (§1)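 Mice from Frederick Cancer Research were immunized with rHagB plus adjuvant (100 or 50 μg; adjuvant given at 1.0 mg/mL as solution or suspension with antigen). Retro-orbital blood was collected before and after immunization, and serum was stored at −20 °C. ELISA plates were coated with rHagB (1 μg/mL) in borate buffered saline pH 8.2; serial two-fold serum dilutions were run in duplicate.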

[2] = system: Mus musculus; assay: Potentiation of serum IgG/recombinant Porphyromonas gingivalis HagB induced-immune response in BALB/c mouse at 100 ug, sc immunized on day 14 and 28 after 42 days by ELISA; format: functional, organism-based; outline: as §1
[3] = Toxicity in BALB/c mouse assessed as effect on body weight at 100 ug, sc measured after 41 days; format: organism-based; details: in vivo, 984 h
Outline: (§2)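 Mice were weighed before each immunization and on day 42 after the last immunization. Adjuvant was given with rHagB antigen at 100 μg, or at 50 μg for one group.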

[4] = system: Mus musculus; assay: Potentiation of recombinant Porphyromonas gingivalis HagB induced Th1/Th2 immune response in BALB/c mouse assessed as increase in IgG1 levels at 100 ug, sc measured at week 4 by ELISA; format: functional, organism-based; outline: as §1
[5] = Toxicity in BALB/c mouse assessed as effect on body weight at 50 to 100 ug, sc measured after 41 days; format: organism-based; details: in vivo, 984 h; outline: as §2
[6] = system: Mus musculus; assay: Potentiation of recombinant Porphyromonas gingivalis HagB induced Th1/Th2 immune response in BALB/c mouse assessed as increase in IgG2a levels at 50 ug, sc measured at week 4 and 6 by ELISA; format: functional, organism-based; outline: as §1
[7] = system: Mus musculus; assay: Potentiation of recombinant Porphyromonas gingivalis HagB induced Th1/Th2 immune response in BALB/c mouse assessed as increase in IgG1 levels at 50 ug, sc measured at week 4 and 6 by ELISA; format: functional, organism-based; outline: as §1
[8] = system: Mus musculus; assay: Potentiation of recombinant Porphyromonas gingivalis HagB induced Th1/Th2 immune response in BALB/c mouse assessed as increase in IgG1 levels at 100 ug, sc measured at week 4 and 6 by ELISA; format: functional, organism-based; outline: as §1
[9] = system: Mus musculus; assay: Potentiation of serum IgG/recombinant Porphyromonas gingivalis HagB induced immune response n BALB/c mouse at 100 ug, sc immunized on day 14 and 28 measured week 4 and 6 post immunization by ELISA; format: functional, organism-based; outline: as §1

In the case of CCCCCCCCCCCCNC(=O)[C@H]1O[C@@H](O[C@H]2CC[C@]3(C)[C@H]4CC=C5[C@@H]6CC(C)(C)CC[C@]6(C(=O)O[C@@H]6O[C@H](C)[C@H](O)[C@H](O)[C@H]6O[C@@H]6O[C@@H](C)[C@H](O[C@@H]7OC[C@@H](O)[C@H](O[C@@H]8OC[C@](O)(CO)[C@H]8O)[C@H]7O)[C@@H](O)[C@H]6O)[C@H](O)C[C@@]5(C)[C@]4(C)CC[C@H]3[C@]2(C)C=O)[C@H](O[C@@H]2O[C@H](CO)[C@H](O)[C@H](O)[C@H]2O)[C@@H](O[C@@H]2OC[C@@H](O)[C@H](O)[C@H]2O)[C@@H]1O, the Activity [1] is reported as “inactive”, the Activity [2] is reported as “inactive” and the Activity [3] is reported as “Non-Toxic”. For the same molecule, the Activity [4] was “inactive”.
With CCCCCCCCCCCCNC(=O)[C@H]1O[C@@H](O[C@H]2CC[C@]3(C)[C@H]4CC=C5[C@@H]6CC(C)(C)CC[C@]6(C(=O)O[C@@H]6O[C@H](C)[C@H](O)[C@H](O)[C@H]6O[C@@H]6O[C@@H](C)[C@H](O[C@@H]7OC[C@@H](O)[C@H](O[C@@H]8OC[C@@H](O)[C@H](O)[C@H]8O)[C@H]7O)[C@@H](O[C@@H]7O[C@H](CO)[C@@H](O)[C@H](O)[C@H]7O)[C@H]6O)[C@H](O)C[C@@]5(C)[C@]4(C)CC[C@H]3[C@]2(C)C=O)[C@H](O[C@@H]2O[C@H](CO)[C@H](O)[C@H](O)[C@H]2O)[C@@H](O[C@@H]2OC[C@@H](O)[C@H](O)[C@H]2O)[C@@H]1O the Activity [5] was “Non-Toxic”, the Activity [1] was “Active” and the Activity [6] was “Active”. For the same molecule, the Activity [2] was “Active”, the Activity [7] was “Active” and the Activity [8] was “Active”. For the same molecule, the Activity [9] was “Active”.
